Measurements: ChEMBL document CHEMBL1143739, “SAR study of bicyclo[4.1.0]heptanes as melanin-concentrating hormone receptor R1 antagonists: taming hERG” (Bioorg Med Chem, 2007)
Active and inactive are the calls of the source. The calls are words filed in the database; no cut-off is given here.

Experiments:
[1] = target: Melanin-concentrating hormone receptor 1 (Homo sapiens, UniProt Q99705); experiment: Displacement of [125I]MCH from MCHR1 expressed in CHO cells; type: cell-based
How it was run: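 Human MCH R1, CHO cell membranes (0.1 mg/mL) on SPA beads (1 mg/mL). Buffer: 25 mM HEPES, 10 mM MgCl2, 5 mM MnCl2, 0.1% BSA, pH 7.4. Incubation 2–4 h at room temperature, scintillation count. Ki by non-linear regression; mean ± range of two determinations, each in quadruplicate.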

[2] = target: Melanin-concentrating hormone receptor 1 (Mus musculus) (UniProt Q8JZL2); experiment: Ex vivo displacement of [125I]S36057 binding from mouse brain MCHR1 at 30 mg/kg, po after 6 hrs; type: functional, organism-based; set-up: dose 30 mg/kg
Sequence of Melanin-concentrating hormone receptor 1 (Mus musculus) (Q8JZL2 whole entry): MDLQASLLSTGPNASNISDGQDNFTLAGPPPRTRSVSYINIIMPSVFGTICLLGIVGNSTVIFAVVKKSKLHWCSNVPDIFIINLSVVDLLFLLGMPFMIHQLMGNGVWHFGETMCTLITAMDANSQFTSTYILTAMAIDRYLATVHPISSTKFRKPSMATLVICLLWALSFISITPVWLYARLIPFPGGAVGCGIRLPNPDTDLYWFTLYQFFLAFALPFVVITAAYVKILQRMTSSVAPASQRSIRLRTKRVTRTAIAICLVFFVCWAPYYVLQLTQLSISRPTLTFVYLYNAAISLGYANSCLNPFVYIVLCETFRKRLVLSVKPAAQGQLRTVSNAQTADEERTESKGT

[3] = target: T1, hERG (KCNH2) (Homo sapiens, UniProt Q12809); experiment: Inhibition of hERG expressed in CHO cells at 5 ug/mL by rubidium efflux assay; type: toxicity, cell-based; details: CHO cells that express hERG
T1 sequence (Q12809 whole entry): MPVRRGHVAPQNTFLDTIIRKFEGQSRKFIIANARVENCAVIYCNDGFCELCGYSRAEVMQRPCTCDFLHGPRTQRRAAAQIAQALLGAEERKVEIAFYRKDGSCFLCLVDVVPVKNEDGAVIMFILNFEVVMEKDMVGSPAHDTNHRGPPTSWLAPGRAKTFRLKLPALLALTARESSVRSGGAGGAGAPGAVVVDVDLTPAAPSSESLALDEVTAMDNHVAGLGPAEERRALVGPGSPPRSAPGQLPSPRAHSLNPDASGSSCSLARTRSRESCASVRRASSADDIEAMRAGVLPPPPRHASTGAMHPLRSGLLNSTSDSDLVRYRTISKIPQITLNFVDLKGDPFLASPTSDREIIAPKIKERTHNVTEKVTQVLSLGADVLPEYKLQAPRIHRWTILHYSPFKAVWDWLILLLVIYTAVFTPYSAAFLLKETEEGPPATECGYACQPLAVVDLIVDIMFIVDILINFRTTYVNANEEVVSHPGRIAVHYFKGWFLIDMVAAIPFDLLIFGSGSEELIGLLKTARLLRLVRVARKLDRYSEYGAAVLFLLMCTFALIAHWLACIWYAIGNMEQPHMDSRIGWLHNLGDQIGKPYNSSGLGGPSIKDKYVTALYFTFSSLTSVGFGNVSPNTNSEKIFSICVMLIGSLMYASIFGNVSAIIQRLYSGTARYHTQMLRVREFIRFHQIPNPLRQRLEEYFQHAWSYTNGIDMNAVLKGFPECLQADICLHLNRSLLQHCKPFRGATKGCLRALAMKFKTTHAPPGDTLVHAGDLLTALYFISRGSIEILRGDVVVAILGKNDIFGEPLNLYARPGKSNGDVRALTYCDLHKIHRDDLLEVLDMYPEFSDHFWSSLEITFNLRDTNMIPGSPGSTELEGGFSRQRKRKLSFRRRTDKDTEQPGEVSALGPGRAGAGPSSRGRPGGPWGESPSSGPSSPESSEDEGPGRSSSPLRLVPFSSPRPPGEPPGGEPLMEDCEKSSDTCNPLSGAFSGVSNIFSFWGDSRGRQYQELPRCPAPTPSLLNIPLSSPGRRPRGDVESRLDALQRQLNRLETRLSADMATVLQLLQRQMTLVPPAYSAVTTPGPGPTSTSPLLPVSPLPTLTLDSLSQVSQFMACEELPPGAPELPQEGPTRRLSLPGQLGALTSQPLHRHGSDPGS
How it was run: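 hERG-CHO cells plated 24 h, then loaded 3 h in HEPES-buffered saline with 5.4 mM RbCl. Compound added and equilibrated 30 min at 37 °C. Cells washed three times in Rb-free saline (5.4 mM KCl), then depolarized 5 min with 45.4 mM KCl.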

[4] = target: T1, hERG (KCNH2); experiment: Inhibition of hERG expressed in CHO cells at […] by rubidium efflux assay; type: toxicity, cell-based; details: CHO cells that express hERG
[5] = target: Melanin-concentrating hormone receptor 1 (Mus musculus) (UniProt Q8JZL2); experiment: Ex vivo displacement of [125I]S36057 binding from mouse brain MCHR1 at 30 mg/kg, po after 24 hrs; type: functional, organism-based; set-up: dose 30 mg/kg

Sequence of Melanin-concentrating hormone receptor 1 (Q99705 whole entry): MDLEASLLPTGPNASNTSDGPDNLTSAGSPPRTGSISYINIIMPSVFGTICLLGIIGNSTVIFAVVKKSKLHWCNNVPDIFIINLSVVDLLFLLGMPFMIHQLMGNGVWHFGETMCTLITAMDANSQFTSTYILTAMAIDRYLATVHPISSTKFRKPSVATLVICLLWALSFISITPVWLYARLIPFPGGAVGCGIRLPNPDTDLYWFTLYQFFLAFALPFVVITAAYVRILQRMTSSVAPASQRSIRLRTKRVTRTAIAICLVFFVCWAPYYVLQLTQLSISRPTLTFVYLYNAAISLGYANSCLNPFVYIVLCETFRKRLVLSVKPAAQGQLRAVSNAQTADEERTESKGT

Ki [1] [nM]	Activity [2] [%]	Activity [5]	SMILES	inhibition at 5 ug/mL [3] [%]	inhibition at […] [4] [%]
15	26		CN(C)Cc1cccc([C@]23CC[C@@H](N(CC4CCN(S(C)(=O)=O)CC4)C(=O)Nc4ccc(F)c(Cl)c4)CC2C3)c1 (stereo partly specified)	8	7
1.6	99	81%	CC(C)N(CCN(C(=O)Nc1cc(Cl)nc(Cl)c1)[C@@H]1CC[C@]2(c3cccc(C#N)c3)CC2C1)[C@@H](C)CO (stereo partly specified)	60	
12	81	66%	CC(C)N(CCF)CCN(C(=O)Nc1ccc(F)c(Cl)c1)[C@@H]1CC[C@]2(c3cccc(C#N)c3)CC2C1 (stereo partly specified)	50	
30	16		O=C(Nc1ccc(F)c(Cl)c1)N(CCN1CCCC1)C1CC=C(c2cccnc2)CC1 (stereo unspecified)		
2.4	0		CS(=O)(=O)N1CCC(CN(C(=O)Nc2cc(Cl)nc(Cl)c2)[C@@H]2CC[C@]3(c4cccc(CN)c4)CC3C2)CC1 (stereo partly specified)	3	-1
3.3	0		CN(C)Cc1cccc([C@]23CC[C@@H](N(CC4CCN(S(C)(=O)=O)CC4)C(=O)Nc4cc(Cl)nc(Cl)c4)CC2C3)c1 (stereo partly specified)	7	8
8.2	77	57%	NCc1ccc(C2=CCC(N(CCN3CCCC3)C(=O)Nc3ccc(F)c(Cl)c3)CC2)s1 (stereo unspecified)	26	
31	59	3%	CC(=O)c1ccc(C2=CCC(N(CCN3CCCC3)C(=O)Nc3ccc(F)c(Cl)c3)CC2)s1 (stereo unspecified)	43	
5.2	75	35%	CC(C)N(CCN(C(=O)Nc1ccc(F)c(Cl)c1)[C@@H]1CC[C@]2(c3cccc(C#N)c3)CC2C1)[C@@H](C)CO (stereo partly specified)	82	
11	31	2%	CC1CC[C@@H](CO)N1CCN(C(=O)Nc1ccc(F)c(Cl)c1)[C@@H]1CC[C@]2(c3cccc(C#N)c3)CC2C1 (stereo partly specified)	78	
9.9	0		CS(=O)(=O)N1CCC(CN(C(=O)Nc2ccc(F)c(Cl)c2)[C@@H]2CC[C@]3(c4cccc(CN)c4)CC3C2)CC1 (stereo partly specified)	14	8
	78	inactive	N#Cc1cccc([C@]23CC[C@@H](N(CCN4CCC[C@H]4CO)C(=O)Nc4ccc(F)c(Cl)c4)CC2C3)c1 (stereo partly specified)	75	
	49	inactive	N#Cc1cccc([C@]23CC[C@@H](N(CCN4CC[C@@H](O)C4)C(=O)Nc4ccc(F)c(Cl)c4)CC2C3)c1 (stereo partly specified)	80	
7.2			CS(=O)(=O)N1CCC(CN(C(=O)Nc2ccc(F)c(Cl)c2)[C@@H]2CC[C@]3(c4cccc(C#N)c4)CC3C2)CC1 (stereo partly specified)	24	6
80			CS(=O)(=O)N1CCC(CCN(C(=O)Nc2ccc(F)c(C(F)(F)F)c2)[C@@H]2CC[C@]3(c4cccc(C#N)c4)CC3C2)CC1 (stereo partly specified)	20	18
8.9	1		CS(=O)(=O)N1CCC(CN(C(=O)Nc2cc(Cl)nc(Cl)c2)[C@@H]2CC[C@]3(c4cccc(CN5CC[C@H](O)C5)c4)CC3C2)CC1 (stereo partly specified)	0	-7
17	37		NCc1cnc(C2=CCC(N(CCN3CCCC3)C(=O)Nc3ccc(F)c(Cl)c3)CC2)s1 (stereo unspecified)	14	
54			CC(C)N(CCN(C(=O)Nc1ccc(F)c(Cl)c1)[C@@H]1CC[C@]2(c3cccc(CN4CCN(C)CC4)c3)CC2C1)C(C)C (stereo partly specified)	13	10
	99	58%	CC(C)N(CCN(C(=O)Nc1cc(Cl)nc(Cl)c1)[C@@H]1CC[C@]2(c3cccc(C#N)c3)CC2C1)C(C)C (stereo in doubt; 13)		
